Source: ChEMBL document CHEMBL3108694, “Development of novel dual binders as potent, selective, and orally bioavailable tankyrase inhibitors” (J Med Chem, 2013)
Converted amounts (≈) assume the structure as drawn.

Legend:
[1] = Inhibition of TNKS in human SW480 cells assessed as accumulation of axin-2 into cytoplasmic foci after 24 hrs by Hoechst dye-based assay; settings: SW480, 24 h
[2] = Half life in CD-1 mouse plasma at 1 uM by LC-MS/MS analysis; assay type: ADME, cell-free
Method in brief: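 Lithium-heparinized CD-1 mouse plasma was spiked with 1 μM substrate and incubated at 37 °C for 3 h, sampling at 0, 0.167, 1, 2 and 3 h (n = 2). Samples underwent acetonitrile protein precipitation with tolbutamide as internal standard. Analysis was by reversed-phase UPLC-ESI-MS/MS in MRM mode.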

[3] = Inhibition of TNKS in human SW480 cells assessed as degradation of total pool of beta-catenin after 40 to 48 hrs; assay type: cell-based
Method in brief: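 SW480 cells were seeded at 10 000/well in MEMα with 10% HI FBS, GlutaMAX, pyruvate and 10 mM HEPES. They were treated with a 10-point, 3-fold dilution series at 0.1% final DMSO for 40–48 h at 37 °C, then lysed. Total β-catenin was measured by MSD sandwich immunoassay (polyclonal capture, SULFO-TAG mAb detection).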

[4] = target: T1, Poly [ADP-ribose] polymerase tankyrase-1 (Homo sapiens, UniProt O95271); assay: Inhibition of 6x-His-tagged TNKS1 (unknown origin) after 60 mins
T1 sequence (O95271 whole entry): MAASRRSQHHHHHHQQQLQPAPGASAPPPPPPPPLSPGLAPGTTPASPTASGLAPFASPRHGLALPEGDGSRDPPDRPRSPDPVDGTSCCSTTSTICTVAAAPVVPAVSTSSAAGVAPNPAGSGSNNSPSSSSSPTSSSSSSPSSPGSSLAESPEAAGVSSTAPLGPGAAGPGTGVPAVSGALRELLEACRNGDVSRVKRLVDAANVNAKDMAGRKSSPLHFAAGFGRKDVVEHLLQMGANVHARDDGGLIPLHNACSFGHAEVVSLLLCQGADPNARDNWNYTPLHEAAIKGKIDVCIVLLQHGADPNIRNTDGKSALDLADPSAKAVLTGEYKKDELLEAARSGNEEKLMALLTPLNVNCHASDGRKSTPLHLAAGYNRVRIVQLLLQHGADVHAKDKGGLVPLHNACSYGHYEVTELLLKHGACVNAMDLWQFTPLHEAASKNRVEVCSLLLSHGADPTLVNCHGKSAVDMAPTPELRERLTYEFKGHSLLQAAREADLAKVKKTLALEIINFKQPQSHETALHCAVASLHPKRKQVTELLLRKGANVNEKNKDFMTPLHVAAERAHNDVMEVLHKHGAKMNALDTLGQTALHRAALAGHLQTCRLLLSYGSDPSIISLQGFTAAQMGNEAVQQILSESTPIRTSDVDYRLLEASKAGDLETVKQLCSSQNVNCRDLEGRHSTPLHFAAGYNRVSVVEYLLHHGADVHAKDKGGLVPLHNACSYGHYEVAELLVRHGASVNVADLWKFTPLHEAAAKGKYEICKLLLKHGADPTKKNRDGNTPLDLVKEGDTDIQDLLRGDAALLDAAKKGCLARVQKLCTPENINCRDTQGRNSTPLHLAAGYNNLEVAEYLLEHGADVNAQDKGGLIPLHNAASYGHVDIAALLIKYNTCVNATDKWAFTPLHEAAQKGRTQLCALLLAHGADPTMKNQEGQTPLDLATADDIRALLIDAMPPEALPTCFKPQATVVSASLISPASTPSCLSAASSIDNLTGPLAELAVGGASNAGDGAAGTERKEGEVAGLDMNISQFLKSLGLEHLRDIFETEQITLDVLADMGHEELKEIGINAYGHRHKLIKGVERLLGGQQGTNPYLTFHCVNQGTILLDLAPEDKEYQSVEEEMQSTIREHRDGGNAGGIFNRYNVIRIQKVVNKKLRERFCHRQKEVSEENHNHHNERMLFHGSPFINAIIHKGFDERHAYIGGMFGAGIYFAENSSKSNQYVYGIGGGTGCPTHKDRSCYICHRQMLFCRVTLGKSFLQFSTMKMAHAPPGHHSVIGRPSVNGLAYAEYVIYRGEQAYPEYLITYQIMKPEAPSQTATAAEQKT

[5] = Solubility in fasted state simulated intestinal fluid at pH 6.8; assay type: ADME
[6] = Intrinsic clearance in rat liver microsomes at 1 uM after 30 mins; assay type: ADME; settings: read-out: CLH
Method in brief: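 Substrate depletion in rat liver microsomes: 0.25 mg protein/mL, 1 mM NADPH and 2 mM MgCl2 in 50 mM potassium phosphate, pH 7.4, prewarmed to 37 °C. Test compound was added to a final 1 μM, and parent loss was measured after 30 min at 37 °C.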

[7] = Tmax in CD-1 mouse at 30 mg/kg, po; assay type: ADME, organism-based; design: dose 30 mg/kg, route oral; settings: in vivo
Method in brief: (§1)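 Male CD-1 mice given a single oral dose of 30 mg/kg. Vehicle was 10% Pluronic F68, 30% HPBCD and 60% water, pH adjusted to 10.0 with NaOH for most compounds or to 2.5 with methanesulfonic acid for one. Mean plasma PK parameters were reported.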

[8] = AUC (0 to infinity) in CD-1 mouse at 30 mg/kg, po; assay type: ADME, organism-based; design: time infinity, dose 30 mg/kg, route oral; settings: plasma; method in brief: as §1
[9] = Cmax in CD-1 mouse at 30 mg/kg, po; assay type: ADME, organism-based; design: dose 30 mg/kg, route oral; settings: in vivo; method in brief: as §1
[10] = Inhibition of TNKS in human DLD1 cells expressing APC mutant assessed as inhibition of super-Topflash reporter gene transcription after 40 to 48 hrs by dual-glo luciferase reporter gene assay; assay type: cell-based; settings: DLD-1
Method in brief: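 DLD-1 cells carried an 8× TCF-driven firefly luciferase and an EF1a-driven Renilla luciferase, and were seeded at 10 000/well in RPMI with 10% FBS without antibiotics. A 10-point, 3-fold dilution series starting at 10 μM was applied for 40–48 h at 37 °C. Firefly and Renilla activities were read with Dual-Glo reagents.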

[11] = Fraction unbound in mouse plasma at 5 uM after 5 hrs by equilibrium dialysis method; assay type: ADME, cell-free
Method in brief: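 Mouse plasma was spiked to a final 5 μM and equilibrium-dialyzed against plasma water (ultrafiltrate) for 5 h at 37 °C in a CO2 incubator, using a rapid equilibrium dialysis device. Fraction unbound was determined in duplicate.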

SMILES | IC50 [3] [nM] | IC50 [4] [nM] | microsomal CLint at 1 µM [6] [µL/min/mg] | also measured
O=C(CCc1nc2ccccc2c(=O)[nH]1)Nc1ccc(-c2nnc(-c3ccccc3)o2)cc1 | 410 |  |  | EC50 [1]: 2450 nM; half-life at 1 µM [2]: 2.03 h
O=C(CCc1nc2ccccc2c(=O)[nH]1)Nc1ccc(-c2nc3ccccc3o2)cc1 | 7720 | 860 |  | 
O=C(CSc1nc2ccccc2c(=O)[nH]1)N[C@H]1CC[C@H](c2nnc(-c3ccccc3)o2)CC1 | 91 |  | 20 | solubility [5]: 1 µg/mL (≈ 2.17 µM)
O=C(CCc1nc2ncccc2c(=O)[nH]1)N[C@H]1CC[C@H](c2nnc(-c3ccccc3)o2)CC1 | 1950 |  | 24 | 
COc1ccccc1NC(=O)[C@H]1CC[C@H](NC(=O)CCc2nc3ccccc3c(=O)[nH]2)CC1 | 300 | 31 |  | half-life at 1 µM [2]: > 16.7 h
O=C(CCc1nc2ccccc2c(=O)[nH]1)Nc1ccc(-c2csc(-c3ccccc3)n2)cc1 |  | > 46000 |  | 
O=C(CCCc1nc2ccccc2c(=O)[nH]1)N[C@H]1CC[C@H](c2nnc(-c3ccccc3)o2)CC1 | 17 |  | 20 | solubility [5]: 11 µg/mL (≈ 24 µM)
O=C(CCCSc1nc2ccccc2c(=O)[nH]1)N[C@H]1CC[C@H](c2nnc(-c3ccccc3)o2)CC1 | 100 |  | 159 | solubility [5]: 1 µg/mL (≈ 2.04 µM)
COc1ccccc1N(C)C(=O)c1ccc(NC(=O)CCc2nc3ccccc3c(=O)[nH]2)cc1 | 5680 | 400 |  | half-life at 1 µM [2]: 0.633 h
O=C(CCSc1nccc(=O)[nH]1)N[C@H]1CC[C@H](c2nnc(-c3ccccc3)o2)CC1 | 2130 |  | < 14 | solubility [5]: 53 µg/mL (≈ 125 µM)
O=C(CCSc1nc2ccccc2c(=O)[nH]1)N[C@H]1CC[C@H](Oc2cccc(Cl)c2)CC1 | 120 |  |  | 
O=C(CCc1nc2ccccc2c(=O)[nH]1)Nc1ccc(-c2nc(-c3ccccc3)no2)cc1 |  | > 46000 |  | 
O=C(CCc1nc2ccccc2c(=O)[nH]1)Nc1ccc(-c2c[nH]c(-c3ccccc3)n2)cc1 | > 10000 | 640 |  | half-life at 1 µM [2]: 0.883 h
N#Cc1cccc(O[C@H]2CC[C@H](NC(=O)CCSc3nc4ccccc4c(=O)[nH]3)CC2)c1 | 47.8 |  |  | 
O=C(CCc1nc2c(c(=O)[nH]1)CCCN2)N[C@H]1CC[C@H](c2nnc(-c3ccccc3)o2)CC1 | 1020 |  | < 14 | 
Cn1c(-c2ccc(NC(=O)CCc3nc4ccccc4c(=O)[nH]3)cc2)nc2ccccc21 | > 10000 | 1090 |  | half-life at 1 µM [2]: > 8.33 h

SMILES | IC50 [3] [nM] | IC50 [4] [nM] | microsomal CLint at 1 µM [6] [µL/min/mg] | also measured
COc1ccccc1NS(=O)(=O)c1ccc(NC(=O)CCc2nc3ccccc3c(=O)[nH]2)cc1 |  | > 46000 |  | 
O=C(N[C@H]1CC[C@H](c2nnc(-c3ccccc3)o2)CC1)[C@@H]1CCCN(Cc2nc3ccccc3c(=O)[nH]2)C1 | 1170 |  | 206 | solubility [5]: 43 µg/mL (≈ 83.9 µM)
COc1cccc(C)c1NC(=O)c1ccc(NC(=O)CCc2nc3ccccc3c(=O)[nH]2)cc1 |  | 1750 |  | half-life at 1 µM [2]: 4.5 h
COc1ccccc1NC(=O)c1ccc(NC(=O)CCc2nc3ccccc3c(=O)[nH]2)cc1C | 3090 | 210 |  | half-life at 1 µM [2]: 0.717 h
O=C(CCc1nc2ccccc2c(=O)[nH]1)N[C@H]1CC[C@H](c2nnc(-c3ccccc3)o2)CC1 | 80 |  | < 14 | EC50 [1]: 640 nM; solubility [5]: 16.2 µg/mL (≈ 36.5 µM); half-life at 1 µM [2]: > 8.33 h
O=C(CCSc1nc2ccccc2c(=O)[nH]1)N[C@H]1CC[C@H](Oc2ccc(Cl)cc2)CC1 | 20 |  |  | 
N#Cc1ccc(O[C@H]2CC[C@H](NC(=O)CCSc3nc4ccccc4c(=O)[nH]3)CC2)cc1Cl | 8.1 |  |  | Tmax [7]: 1.58 h; AUC(0-inf) [8]: 100 µM·h; Cmax [9]: 15.1 µM; IC50 [10]: 1.1 nM; EC50 [1]: 8.4 nM; fraction unbound at 5 h, 5 µM [11]: 0.002
O=C(C[C@H]1CCCN1Cc1nc2ccccc2c(=O)[nH]1)N[C@H]1CC[C@H](c2nnc(-c3ccccc3)o2)CC1 | 500 |  | > 399 | solubility [5]: 42 µg/mL (≈ 81.9 µM)
COc1ccccc1NC(=O)[C@H]1CC[C@@H](NC(=O)CCc2nc3ccccc3c(=O)[nH]2)CC1 |  | 7460 |  | half-life at 1 µM [2]: > 16.7 h
N#Cc1cc(O[C@H]2CC[C@H](NC(=O)CCSc3nc4ccccc4c(=O)[nH]3)CC2)ccc1Cl | 24.2 |  |  | 
Cc1ccnc2c(NC(=O)c3ccc(N4C(=O)[C@@H]5[C@H](C4=O)[C@@H]4C=C[C@H]5C4)cc3)cccc12 |  | 160 |  | 
O=C(CCSc1nc2ccccc2c(=O)[nH]1)N[C@H]1CC[C@H](Oc2ccccn2)CC1 | 15.4 |  |  | 
O=C(CCc1nc2ccccc2c(=O)[nH]1)Nc1ccc(-c2nc(-c3ccccc3)c[nH]2)cc1 |  | > 46000 |  | 
O=C(CCSc1nc2c(c(=O)[nH]1)CCCC2)N[C@H]1CC[C@H](c2nnc(-c3ccccc3)o2)CC1 | 11 |  | 60 | Tmax [7]: 3.23 h; AUC(0-inf) [8]: 5.3 µM·h; Cmax [9]: 3.6 µM; IC50 [10]: 1.3 nM; EC50 [1]: 14 nM; solubility [5]: 8 µg/mL (≈ 16.7 µM); fraction unbound at 5 h, 5 µM [11]: 0.012
O=C(CCSc1nc2ccccc2c(=O)[nH]1)N[C@H]1CC[C@H](Oc2ccc(F)cc2)CC1 | 16.7 |  |  | 
